Assay results as given in ChEMBL document CHEMBL4689842, “EUbOPEN Chemogenomics Library wave 1” (2021).

How the values were obtained:
Assay type in all cases: toxicity, cell-based
HEK-293T = assay: Incucyte cell viability with HEK293T; settings: human, 10 µM, compound concentration 10 uM; also: filed as whole numbers so only -1 and 0 and 1 occur
U2OS = assay: Incucyte cell viability with U2OS; settings: human, 10 µM, compound concentration 10 uM; also: filed as whole numbers so only -1 and 0 and 1 occur
Fibroblast = assay: Multiplex assay against human fibroblast
Method in brief: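 Cells were classed with CellPathfinder machine-learning gating, first as Hoechst high-intensity objects or normal cells, then (normal cells) as healthy, pyknosed or fragmented nuclei, and finally (pyknosed cells) as mitotic or apoptotic. Staining of live cells at seeding used Hoechst33342, BioTracker Green Microtubule Cytoskeleton Dye, MitoTracker Red and Annexin V Alexa Fluor 680, with imaging on a CQ1 microscope at 37°C and 5% CO2 after compound addition. Tubulin, mitochondrial-mass and membrane-permeability phenotypes are per cents of healthy-nucleus cells.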

[1] = 0 h, replicate number 1, timepoint 0 hours
[2] = 12 h, replicate number 1, timepoint 12 hours
[3] = 18 h, replicate number 1, timepoint 18 hours
[4] = 24 h, replicate number 1, timepoint 24 hours
[5] = 12 h, 1 µM, compound concentration 1 uM, replicate 1
[6] = 12 h, 1 µM, compound concentration 1 uM, replicate 2
[7] = 12 h, 10 µM, compound concentration 10 uM, replicate 1
[8] = 12 h, 10 µM, compound concentration 10 uM, replicate 2
[9] = 24 h, 1 µM, compound concentration 1 uM, replicate 1
[10] = 24 h, 1 µM, compound concentration 1 uM, replicate 2

Structure (SMILES): CN1C(=O)[C@@H](NC(=O)c2cc3ccccc3[nH]2)N=C(c2ccccc2)c2ccccc21 [DEVAZEPIDE]
- Growth Rate (HEK-293T; [1]): 0
- Growth Rate (HEK-293T; 6 h, replicate number 2, timepoint 6 hours): 1
- Growth Rate (HEK-293T; [2]): 1
- Growth Rate (HEK-293T; 12 h, replicate number 2, timepoint 12 hours): 0
- Growth Rate (HEK-293T; [3]): 0
- Growth Rate (HEK-293T; [4]): 0
- Growth Rate (U2OS; [1]): 0
- Growth Rate (U2OS; 6 h, replicate number 1, timepoint 6 hours): 1
- Growth Rate (U2OS; [2]): 1
- Growth Rate (U2OS; [3]): 1
- Growth Rate (U2OS; 18 h, replicate number 2, timepoint 18 hours): 0
- Growth Rate (U2OS; [4]): 1
- Growth Rate (U2OS; 24 h, replicate number 2, timepoint 24 hours): 0
- Population Apoptotic (%) (Fibroblast; [5]): 72%
- Population Fragmented Nuclei (%) (Fibroblast; [5]): 21%
- Population Healthy Nuclei (%) (Fibroblast; [5]): 36%
- Population Hoechst High Intensity Objects (%) (Fibroblast; [5]): 13%
- Population Membrane Permeable-Phenotype (%) (Fibroblast; [5]): 34%
- Population Mitochondria Different-Phenotype (%) (Fibroblast; [5]): 3%
- Population Mitotic Cells (%) (Fibroblast; [5]): 27%
- Population Normal (%) (Fibroblast; [5]): 87%
- Population Pyknosed Nuclei (%) (Fibroblast; [5]): 41%
- Population Tubulin-Different-Phenotype (%) (Fibroblast; [5]): 56%
- Total Cell Count (Fibroblast; [5]): 100
- Population Apoptotic (%) (Fibroblast; [6]): 33%
- Population Fragmented Nuclei (%) (Fibroblast; [6]): 4%
- Population Healthy Nuclei (%) (Fibroblast; [6]): 85%
- Population Hoechst High Intensity Objects (%) (Fibroblast; [6]): 5%
- Population Membrane Permeable-Phenotype (%) (Fibroblast; [6]): 9%
- Population Mitochondria Different-Phenotype (%) (Fibroblast; [6]): 23%
- Population Mitotic Cells (%) (Fibroblast; [6]): 66%
- Population Normal (%) (Fibroblast; [6]): 94%
- Population Pyknosed Nuclei (%) (Fibroblast; [6]): 9%
- Population Tubulin-Different-Phenotype (%) (Fibroblast; [6]): 10%
- Total Cell Count (Fibroblast; [6]): 68
- Population Apoptotic (%) (Fibroblast; [7]): 67%
- Population Fragmented Nuclei (%) (Fibroblast; [7]): 18%
- Population Healthy Nuclei (%) (Fibroblast; [7]): 48%
- Population Hoechst High Intensity Objects (%) (Fibroblast; [7]): 16%
- Population Membrane Permeable-Phenotype (%) (Fibroblast; [7]): 42%
- Population Mitochondria Different-Phenotype (%) (Fibroblast; [7]): 15%
- Population Mitotic Cells (%) (Fibroblast; [7]): 32%
- Population Normal (%) (Fibroblast; [7]): 83%
- Population Pyknosed Nuclei (%) (Fibroblast; [7]): 33%
- Population Tubulin-Different-Phenotype (%) (Fibroblast; [7]): 68%
- Total Cell Count (Fibroblast; [7]): 112
- Population Apoptotic (%) (Fibroblast; [8]): 33%
- Population Fragmented Nuclei (%) (Fibroblast; [8]): 20%
- Population Healthy Nuclei (%) (Fibroblast; [8]): 75%
- Population Hoechst High Intensity Objects (%) (Fibroblast; [8]): 7%
- Population Membrane Permeable-Phenotype (%) (Fibroblast; [8]): 37%
- Population Mitochondria Different-Phenotype (%) (Fibroblast; [8]): 48%
- Population Mitotic Cells (%) (Fibroblast; [8]): 66%
- Population Normal (%) (Fibroblast; [8]): 92%
- Population Pyknosed Nuclei (%) (Fibroblast; [8]): 5%
- Population Tubulin-Different-Phenotype (%) (Fibroblast; [8]): 66%
- Total Cell Count (Fibroblast; [8]): 65
- Population Apoptotic (%) (Fibroblast; [9]): 44%
- Population Fragmented Nuclei (%) (Fibroblast; [9]): 25%
- Population Healthy Nuclei (%) (Fibroblast; [9]): 46%
- Population Hoechst High Intensity Objects (%) (Fibroblast; [9]): 13%
- Population Membrane Permeable-Phenotype (%) (Fibroblast; [9]): 21%
- Population Mitochondria Different-Phenotype (%) (Fibroblast; [9]): 14%
- Population Mitotic Cells (%) (Fibroblast; [9]): 56%
- Population Normal (%) (Fibroblast; [9]): 86%
- Population Pyknosed Nuclei (%) (Fibroblast; [9]): 27%
- Population Tubulin-Different-Phenotype (%) (Fibroblast; [9]): 73%
- Total Cell Count (Fibroblast; [9]): 104
- Population Apoptotic (%) (Fibroblast; [10]): 37%
- Population Fragmented Nuclei (%) (Fibroblast; [10]): 7%
- Population Healthy Nuclei (%) (Fibroblast; [10]): 82%
- Population Hoechst High Intensity Objects (%) (Fibroblast; [10]): 1%
